Laboratory results as given in article PMC3576184 (Oncology Letters, 2012).
Entries after “also recorded” stand apart in the source; their conditions may differ. Marks after values point to notes of the source that are not given here.

Assays:
WEHI-3 cell allograft = test: BALB/c mouse WEHI-3 allograft leukemia model; format: in vivo, BALB/c mice
How it was run: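 30 BALB/c mice (6 weeks, 22–25 g) in five groups: 2-glycofurol vehicle; 1×10^7 WEHI-3 cells i.v.; test compound 100 mg/kg/day i.v. for 7 days; cells plus compound; or cells, then compound for 7 days. Weighed every 7 days; killed with CO2 at day 28, spleen and liver weighed. Blood leukocytes were red-cell-lysed, stained, and read by flow cytometry for surface markers including CD11b and CD45.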

WEHI-3 cells = test: MTT viability assay in WEHI-3 cells; format: cell-based, murine
How it was run: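 WEHI-3 murine myelomonocytic cells were grown in RPMI-1640 with 10% FBS, 2 mM L-glutamine, penicillin and streptomycin at 37°C, 5% CO2. About 2×10^4 cells/well were plated for 24 h. Test compound in DMSO was added at final 0.78–25 μM, with 0.1% DMSO as control. After 24 h, viability was read by MTT across three separate experiments.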

HL-60 cells = settings: cited from earlier work
[1] = Cytotoxicity on normal human PBMCs; format: cell-based; settings: normal human peripheral blood mononuclear cells (PBMCs)
[2] = Safety evaluation in BALB/c mice; format: in vivo; settings: for BUN (blood urea nitrogen) / Body weight / Liver weight / Spleen weight / sGOT (serum glutamic-oxaloacetic transaminase) / sGPT (serum glutamic-pyruvic transaminase) / ALB (albumin) / LDH (lactate dehydrogenase) / PRO (total protein): mean ± SD, n=6; for ALB (albumin) / LDH (lactate dehydrogenase) / PRO (total protein): blood
How it was run: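 30 BALB/c mice in five groups received i.v. PBS, 2-glycofurol solvent, or test compound at 5, 50 or 100 mg/kg/day for 7 days. Mice were killed with CO2 at day 7. Body, liver and spleen weights were recorded. Blood was assayed for LDH, albumin, total protein, sGPT, sGOT and BUN. Spleen and liver went to histopathology. Groups were compared with controls by Student's t-test.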

[3] = system: vascular smooth muscle cells; settings: via inhibition of Ras/MAPK signal pathway; cited from earlier work
rat neutrophils = settings: through suppression of Akt and PLD activation; cited from earlier work
[4] = 100 mg/kg, flow cytometry, vs leukemia group
[5] = 5 mg/kg i.v. once daily for 7 days
[6] = 50 mg/kg i.v. once daily for 7 days
[7] = 100 mg/kg i.v. once daily for 7 days

COc1cccc(COc2ccccc2C=O)c1 [CCY-1a-E2, 2-[(3-methoxybenzyl)oxy]benzaldehyde]
level of CD11b on leukocytes (WEHI-3 cell allograft; [4]): significantly decreased
level of CD45 on leukocytes (WEHI-3 cell allograft; [4]): significantly decreased
Liver weight (WEHI-3 cell allograft; 100 mg/kg/day i.v. 7 days, day 28): significantly different; also recorded: inhibited the spleen and liver growth
body weight vs control mice (WEHI-3 cell allograft; CCY-1a-E2 100 mg/kg group (no WEHI-3 cells), i.v. 7 days, up to day 28): not significantly decreased
infiltration of immature myeloblastic cells into the splenic red pulp (histopathology) (WEHI-3 cell allograft; treated leukemic mice vs untreated leukemia group, data not shown): eliminated
IC50 (WEHI-3 cells; Mus musculus, WEHI-3, 24 h, read-out: IC50 (cell viability, MTT)): 5 µM
percentage of viable cells (WEHI-3 cells; WEHI-3 cells, 0.78-25 μM, 24 h, MTT): decreased the percentage of viable cells in a concentration-dependent manner
apoptosis (HL-60 cells): induced cell apoptosis
cell cycle effect (HL-60 cells): induced G2/M phase arrest
percentage of viable cells (HL-60 cells): decreased the percentage of viable cells
IC50 [1]: > 20 µM
BUN (blood urea nitrogen) [2, 5]: 30.33 ± 5.02 mg/dL
Body weight [2, 5]: 28.42±1.13^a g
Liver weight [2, 5]: 4.42±0.47 g/100 g body weight
Spleen weight [2, 5]: 0.35±0.06 g/100 g body weight
sGOT (serum glutamic-oxaloacetic transaminase) [2, 5]: 105.83±22.16 U/l
sGPT (serum glutamic-pyruvic transaminase) [2, 5]: 41.83±8.94 U/l
BUN (blood urea nitrogen) [2, 6]: 26.17 ± 2.42 mg/dL
Body weight [2, 6]: 28.88±1.52^a g
Liver weight [2, 6]: 4.18±0.33 g/100 g body weight
Spleen weight [2, 6]: 0.31±0.06 g/100 g body weight
sGOT (serum glutamic-oxaloacetic transaminase) [2, 6]: 79.98±26.10 U/l
sGPT (serum glutamic-pyruvic transaminase) [2, 6]: 43.92±16.02 U/l
BUN (blood urea nitrogen) [2, 7]: 28.92 ± 2.20 mg/dL
Body weight [2, 7]: 28.90±0.51^a g
Liver weight [2, 7]: 4.17±0.26 g/100 g body weight
Spleen weight [2, 7]: 0.37±0.04 g/100 g body weight
sGOT (serum glutamic-oxaloacetic transaminase) [2, 7]: 115.12±15.08 U/l
sGPT (serum glutamic-pyruvic transaminase) [2, 7]: 41.83±10.02 U/l
sGPT and sGOT levels vs normal range ([2]; 5, 50 and 100 mg/kg i.v. for 7 days): within the normal value range
histopathology of spleen and liver ([2]; 5, 50 and 100 mg/kg, vs vehicle-treated controls, data not shown): No significant microscopic aberrations
ALB (albumin) [2, 5]: 1.58 ± 0.38 g/dL
LDH (lactate dehydrogenase) [2, 5]: 298.00±62.22 U/l
PRO (total protein) [2, 5]: 3.68 ± 0.60 g/dL
ALB (albumin) [2, 6]: 1.73 ± 0.26 g/dL
LDH (lactate dehydrogenase) [2, 6]: 244.83±46.99 U/l
PRO (total protein) [2, 6]: 4.06 ± 0.58 g/dL
ALB (albumin) [2, 7]: 1.84 ± 0.13 g/dL
LDH (lactate dehydrogenase) [2, 7]: 270.83±42.09 U/l
PRO (total protein) [2, 7]: 4.77 ± 0.46 g/dL

O=Cc1ccccc1OCc1ccccc1 [2-benzyloxybenzaldehyde]
effect on cell proliferation [3]: exhibited antiproliferative effects
superoxide anion generation (rat neutrophils): inhibits superoxide anion generation
